Results collected from several papers.
Protocols differ between the studies behind these lines.
Organism: Klebsiella pneumoniae
Read-out: microbial growth

Compound	test	test system	conditions	MIC
C[C@H]1[C@H](NC(=O)/C(=N\OC(C)(C)C(=O)O)c2csc(N)n2)C(=O)N1S(=O)(=O)O	broth dilution	ATCC43816	–	< 0.5 µg/mL
CN(C)[C@@H]1C(O)=C(C(N)=O)C(=O)[C@@]2(O)C(O)=C3C(=O)c4c(O)cccc4[C@@](C)(O)[C@H]3C[C@@H]12	broth dilution	ATCC13883	–	1 µg/mL
CCCCCCC#Cc1cncc(-c2nnc(SCc3ccc(Cl)cc3)n2CCCN)c1	broth dilution	DSM30104	–	32 µg/mL
N[C@@H](Cc1c[nH]c2ccc(Cl)cc12)C(=O)O	–	MGH78578	18 h	> 200 µM
C[C@H]1[C@H](NC(=O)/C(=N\OC(C)(C)C(=O)O)c2csc(N)n2)C(=O)N1S(=O)(=O)O	broth dilution	ATCC13883	–	0.0625 µg/mL
CCCCCCCCCCCC[N+](C)(C)Cc1ccccc1	–	ATCC4352	–	8 µM
[H]/N=C(/N)N[C@H]1[C@H](O)[C@@H](O)[C@H](O[C@@H]2O[C@@H](C)[C@](O)(C=O)[C@H]2O[C@@H]2O[C@@H](CO)[C@H](O)[C@@H](O)[C@@H]2NC)[C@@H](N/C(N)=N\[H])[C@@H]1O	broth dilution	ATCC700603	–	> 512 µg/mL
C[C@@H](O)[C@H]1C(=O)N2C(C(=O)O)=C(S[C@@H]3CN[C@H](C(=O)N(C)C)C3)[C@H](C)[C@H]12	broth dilution	ATCC13883	–	0.125 µg/mL
CN(C)c1ccc(O)c2c1C[C@H]1C[C@H]3[C@H](N(C)C)C(O)=C(C(N)=O)C(=O)[C@@]3(O)C(O)=C1C2=O	broth dilution	ATCC43816	–	1 µg/mL
CN(C)[C@@H]1C(O)=C(C(N)=O)C(=O)[C@@]2(O)C(O)=C3C(=O)c4c(O)cccc4[C@@](C)(O)[C@H]3C[C@@H]12	broth dilution	ATCC27736	16 h	3.1 µM
C[C@@H](O)[C@H]1C(=O)N2C(C(=O)O)=C(S[C@@H]3CN[C@H](C(=O)N(C)C)C3)[C@H](C)[C@H]12	broth dilution	ATCC43816	–	< 0.5 µg/mL
CO/N=C(\C(=O)N[C@@H]1C(=O)N2C(C(=O)O)=C(CSc3nc(=O)c(=O)[nH]n3C)CS[C@H]12)c1csc(N)n1	broth dilution	ATCC700603	–	> 512 µg/mL
CN(C)c1cc(NC(=O)CNC(C)(C)C)c(O)c2c1C[C@H]1C[C@H]3[C@H](N(C)C)C(O)=C(C(N)=O)C(=O)[C@@]3(O)C(O)=C1C2=O	broth dilution	ATCC43816	–	< 0.5 µg/mL
CCCCCCC#Cc1cncc(-c2nnc(SCc3cc(C(F)(F)F)cc(C(F)(F)F)c3)n2CCCN)c1	broth dilution	DSM30104	–	32 to 64 µg/mL
